From PubChem BioAssay AID804 (SRMLSC, 2007) come the findings set out here.

Molecules are shown by their SMILES. Out of some 140,000 compounds screened, about 710 (0.51%) were called active. The list comes from a sample in which actives are over-represented; it also holds similar structures and randomly drawn compounds. Unmarked numbers belong to inactive results.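 How the source made its calls: active means inhibition above a set limit, 3 SD over the mean compound inhibition (cut at about 44% in these data); inactive means the rest.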

The assay in a line: growth inhibitors of yeast BB579 in restrictive medium, primary screen, yeast lifespan-shortening project, S. cerevisiae (AID 804). The settings on record: OD615, 48 h, at 10 µM, hits give high values. In a few lines: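 Test system: S. cerevisiae DeaD strain BB579 yeast; Medium: restrictive CSMM-D medium; Compound: one dose, 10 µM compound with 0.25% DMSO; Incubation: 4 h cell preincubation, 48 h compound exposure, 30 °C humidified; Signal: OD at 615 nm; Benchmarks: amphotericin B at 10 µg/mL as positive control.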
Turning to `O=c1[nH]cnc2c1c(-c1ccccc1)cn2-c1ccc(F)cc1`, the inhibition was -19.6%. As for `O=C(COC(=O)/C=C/c1cn(-c2ccccc2)nc1-c1cccnc1)Nc1ccc(Cl)cc1Cl`, the figure is -21.4%; as for `C/C(=N/NC(=O)C1COc2ccccc2O1)c1ccco1` (stereo not drawn), -32.3%; as for `Cc1ccc(OCCOCCOc2ccc(Br)cc2/C=N\NC(=O)c2ccncc2)cc1`, -32.5%. As for `CCOC(=O)N1CCN(C(=O)c2cc3c(ccc4ccccc43)oc2=O)CC1`, the figure is 4.59%.

In the case of `CCOC(=O)c1sc(NC(=O)COc2ncnc3ccccc23)c(C(=O)OCC)c1C`, the inhibition was -43.9%. Next, `COc1ccc(CN2CN(C(C)C)CSC2=S)cc1`: 68.5% (active); `Cc1c(Cl)cnc(NC(=O)COC(=O)c2ccc(S(=O)(=O)NCc3ccco3)cc2)c1Cl`: -12.2%. As for `COc1ccc(S(=O)(=O)N2CN(CCc3ccc(OC)c(OC)c3)c3nc4ccccc4nc32)cc1`, the figure is -25.7%; as for `Nc1nc(NC(=O)/C=C/c2ccccc2)nn1-c1ccccc1`, -11.2%.

For the molecule `C=C1c2cc(CC)ccc2NC(=O)N1c1ccc(C)cc1`, the inhibition is 23.4%. Next, `CC(Sc1nnc2c(n1)C1CCC2(C)C1(C)C)C(=O)Nc1ccccc1` (stereo not drawn): -23.4%; `Cc1c(Cl)c([N+](=O)[O-])nn1CCCC(=O)Nc1cc(Cl)ccc1Cl`: 2.39%; `COc1cc(Br)cc(/C=N/c2ncn[nH]2)c1O`: 54.7% (active). Next, `CC(C)(C)C1C/C(=C/c2ccco2)C(=O)/C(=C/c2ccco2)C1` (stereo not drawn): -19.6%. Next, `CC(C)c1nc2ccc(C(=O)O)cc2[nH]1`: -7.86%. Take `Cn1c(SCC(=O)Nc2cccc(O)c2)nnc1-c1ccc(S(=O)(=O)N2CCOCC2)cc1`: the inhibition was 2.85%. As for `CCOC(=O)c1nn(-c2ccccc2F)c2nc(Nc3ccccc3)cc(=O)n12`, the inhibition was -45.6%. As for `CCCCOc1ccc(C(=O)NCC(=O)OCC(=O)N2CCN(S(=O)(=O)c3ccc(C)cc3C)CC2)cc1`, the figure is -38.7%. As for `O=[N+]([O-])c1cc(C(F)(F)F)ccc1NN=C1CCCC1`, the inhibition is -8.75%. As for `Cc1ccc2[nH]c(=O)c(CC=C(Cl)Cl)c(C)c2c1`, the figure is -51.5%; as for `COCC(=O)Nc1cc(C(=O)OC)cc(C(=O)OC)c1`, 6.64%; as for `Cc1ccc(-n2c(SCC(=O)N3c4ccccc4Sc4ccccc43)nnc2-c2ccncc2)cc1`, -47.4%. As for `CCC(=O)/C=C1\Sc2ccccc2N1CC`, the figure is -18.9%; as for `O=C(C1CCCO1)N1CCN(C(=S)Nc2cccc(Cl)c2)CC1` (stereo not drawn), -3.25%; as for `Cc1ccc(-c2nn(C(C)(C)C)c3ncnc(N)c23)cc1`, 81.2% (active). Next, `Cc1nc(N2CCCC2C(=O)O)c2oc3ccccc3c2n1` (stereo not drawn): -21.7%; `CCc1ccc(NC(=O)CC2C(=O)NCCN2C(=S)Nc2ccccc2)cc1` (stereo not drawn): -24.6%. Regarding `CC(CNc1ccc([N+](=O)[O-])c2cccnc12)Nc1c([N+](=O)[O-])cc(C(F)(F)F)cc1[N+](=O)[O-]` (stereo not drawn), the inhibition is -23.5%. As for `CCc1ccc2c(c1)C(c1ccc([N+](=O)[O-])cc1)=NNC(c1ccccc1)=N2`, the figure is -23.5%; as for `CC(=O)c1c(N2CCN(c3ccc(F)cc3)CC2)nc(=S)n(-c2ccccc2)c1C`, -54.2%. As to `Cc1ncc(CC(=O)n2cc(C(=O)c3cc(Cl)ccc3O)cn2)s1`, the inhibition is 68.2% (active). Next, `O=S(=O)(NCCc1ccncc1)c1ccccc1`: -4.48%. Turning to `Cc1cc(/C=C2\SC(=Nc3ccc(N4CCOCC4)cc3)N(C)C2=O)c(C)n1-c1cccnc1`, the inhibition is -7.27%. As for `CCC(=O)Nc1c(S(=O)(=O)c2ccccc2)c2nc3ccccc3nc2n1Cc1ccccc1`, the figure is -16.3%; as for `COc1ccc(CCNC(=O)c2ccco2)cc1`, -10.2%; as for `CCOC(=O)c1cnc(-n2nc(C)cc2C)nc1-n1nc(C)cc1C`, -33.3%. As for `CC1CCN(c2ccc(C(=O)Nc3nnc(C4CC4)s3)cc2[N+](=O)[O-])CC1`, the figure is -33%; as for `COc1ccc2nc(Nc3nc(-c4cc5ccccc5oc4=O)cs3)sc2c1`, -1.96%. Next, `COC(=O)Cn1c(=NC(=O)c2cc(OC)c(OC)c(OC)c2)sc2cc(OC)ccc21`: -32.8%; `CCN1CCN(C(c2cccnc2)c2cc(Cl)c3cccnc3c2O)CC1` (stereo not drawn): 6.22%. As to `Cc1nc2ccc(C(=O)O)cc2[nH]1`, the inhibition is 44.4% (active). `COC(=O)c1sc2ncccc2c1OCc1ccc(Cl)cc1Cl`: the inhibition was -44.1%. Consider `CC(C)CNC(=S)Nc1ccc(F)cc1`, for which the inhibition was 14.5%. Turning to `CCOC(=O)CC(NC(=O)C1c2ccccc2Oc2ccccc21)c1ccc(C)cc1` (stereo not drawn), the inhibition was -27.5%. `CCCCn1c(=S)[nH]c2ccccc2c1=O`: the inhibition was 6.35%.

On to `Cc1occc1C(=O)Nc1nnc(C2CCCCC2)s1`, for which the inhibition was -32.1%. Next, `COc1cc(/C=C/C(=O)OCC(=O)Nc2cccc(Oc3ccccc3)c2)ccc1O`: -29.9%; `O=C(Cc1ccc(Cl)c(Cl)c1)Nc1ccc(SC(F)F)cc1`: -39.5%. As for `N=c1oc2ccccc2cc1C(=O)N/N=C/c1ccccc1`, the figure is -35.6%. Consider `COc1cc(/C=C2\SC(=S)N(Nc3ncc(C(F)(F)F)cc3Cl)C2=O)cc(OC)c1OC`, for which the inhibition was -16.3%. Regarding `Oc1ccc(Br)cc1C=Nc1ccc2[nH]ncc2c1`, the inhibition was -67.6%. Next, `O=C(COC(=O)CSc1nnc(-c2ccc(Cl)cc2)o1)Nc1cc(Cl)cc(Cl)c1`: -26.3%.

For the molecule `O=C(Nc1cccc(F)c1)c1coc(=O)c(Br)c1`, the inhibition was -16.6%.

Take `Cn1c(CNC(=O)c2ccccc2F)nnc1SCc1ccc(F)cc1`: the inhibition is 6.65%.

As for `COc1cc(/C=C(/NC(=O)c2ccc(Cl)cc2Cl)C(=O)O)cc(OC)c1OC`, the inhibition is -17.4%. As for `Cc1ccc(C(=O)NCC2CCCO2)o1` (stereo not drawn), the figure is -26.6%; as for `CC(Oc1ccc2ccccc2c1)C(=O)NNC(=S)NC(=O)c1ccco1` (stereo not drawn), 98.2% (active). Next, `O=C(Nc1nc(-c2ccc(-c3ccccc3)cc2)cs1)c1cnccn1`: -18.9%; `COc1cc(NC(=O)c2ccccc2NS(=O)(=O)c2ccc(Cl)s2)cc(OC)c1`: -5.4%; `CC(OC(=O)CNS(=O)(=O)/C=C/c1ccccc1)C(=O)Nc1ccc(S(=O)(=O)N2CCCC2)cc1` (stereo not drawn): -25.4%. Next, `Cc1cccc(NC(=O)Cn2c(=O)n(Cc3ccccc3)c(=O)c3c(C)c(C)sc32)c1`: -27.1%. Consider `COc1ccc(C)cc1NC(=O)C(Sc1ccccc1)c1ccccc1` (stereo not drawn), for which the inhibition was -2.09%. As to `O=C(CC(=O)Nc1ccc(Cl)c(Cl)c1)N/N=C/c1ccc(O)cc1`, the inhibition was -54.1%. Next, `Cc1cc(/C=C2/NC(=O)NC2=O)c(C)n1-c1cccnc1`: -7.15%. With `CNc1ccc(NC(C)=O)cc1[N+](=O)[O-]`, the inhibition was -4.52%. Next, `CCN1/C(=C/c2ccc3ccc(C)cc3[n+]2CC)Sc2ccccc21`: 82.5% (active); `COC(=O)c1ccc(C(=O)OC)c(NC(=S)N2CCN(c3ccc(F)cc3)CC2)c1`: -49.1%. Next, `NS(=O)(=O)c1ccc(N=Cc2ccc(Br)s2)cc1`: -15%; `Cc1cccc(NC(=S)N(CCN(C)C)C(C)c2ccco2)c1` (stereo not drawn): -21.1%; `Cc1cc2cc(CNC(=O)c3cccs3)ccc2[nH]1`: -4.49%. Next, `CC1=C[C@H]2Cc3cc(C)cc(C)c3S(=O)(=O)[C@@H]2C=C1`: -12.4%.

In the case of `Cc1cc(C(=O)OC(C)C(=O)Nc2cccc(S(=O)(=O)N3CCOCC3)c2)c(C)o1` (stereo not drawn), the inhibition is -42.7%. Next, `Cc1cccc(NC(=S)NCc2ccc3[nH]c4c(c3c2)CCCC4)c1`: 15.9%; `O=C(Nc1ccc2ccccc2c1)/C(=C\c1ccc2c(c1)OCO2)NC(=O)c1ccco1`: 6.72%. For `C=CCN(CC=C)S(=O)(=O)c1ccc(C(=O)Nc2nc3c(s2)CCc2ccccc2-3)cc1`, the inhibition is -67.9%. As for `CCOC(=O)C1CCN(C(=O)/C=C/c2cc(OC)c(OC)c(OC)c2)CC1`, the figure is -12.6%; as for `COc1ccc(-c2[nH]ncc2/C=N/NC(=O)c2cc(Br)ccc2O)c(OC)c1`, -15.9%. Next, `CCN(CC)CCn1c2ccc(Cl)cc2c2nc(C)sc21`: -1.41%. Next, `CCOC(=O)NN1C(=O)c2ccccc2NC1c1ccccc1O` (stereo not drawn): 7.28%. For `CCCCC(O)(CCCC)C(=O)NN(C(=O)CCl)c1ccccc1`, the inhibition was -4.22%. As for `S=C(NCc1ccc(Cl)cc1)NC1CCCCC1`, the figure is -27.3%; as for `N/C(=N\OC(=O)CC1CCCCC1)c1ccccc1`, -2.81%; as for `O=S(=O)(c1ccc(F)cc1)N1CCN(C(=S)NCc2ccco2)CC1`, -18%. Next, `CCOc1cc(N2CCOCC2)c(OCC)cc1NC(=O)COc1cccc2cccnc12`: 67.1% (active); `COc1ccc(C2Nc3ccccc3C(=O)N2c2ccc(F)cc2)cc1Cn1nnc2ccccc21` (stereo not drawn): -29.1%; `CCOC(=O)NN1C(=O)c2ccccc2NC1c1cccc(O)c1` (stereo not drawn): 9.36%. Next, `O=C(CC(O)(C(F)(F)F)C(F)(F)F)Nc1ccc(Cl)c(Cl)c1`: 80.1% (active); `O=C1Nc2ccccc2C12Nc1ccccc1S2` (stereo not drawn): -30.7%. For `Cc1ccc(NC(=O)COC(=O)CCc2nc3ccccc3n2-c2ccccc2)c(C)c1`, the inhibition is -45.6%. As for `NC(=O)C[C@@H]1NC(=O)CNC(=O)c2cc([N+](=O)[O-])cc(I)c2NCCC(C(N)=O)NC1=O` (stereo partly drawn), the figure is 1.08%. Next, `Cc1ccc(C(=O)OCc2nc(N)nc(Nc3ccccc3C)n2)cc1`: -34.8%. As for `O=C(/C=C\c1ccc2c(c1)OCO2)NC1(C(=O)Nc2ccc3c(c2)OCCO3)CCCCC1`, the figure is 9.33%.
